Calls of active or inactive are those of the source. No cut-off for these calls is given here.
Experiments:
[1] = test system: Pseudomonas aeruginosa; assay: Antimicrobial activity against Pseudomonas aeruginosa PAO750; assay type: functional
Outline: (§1)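 MICs were measured in PAO1 and in PAO750. PAO750 is a PAO1 derivative lacking the MexAB-OprM, MexCD-OprJ, MexEF-OprN, MexJK and MexXY efflux pumps and the outer membrane protein OpmH.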

[2] = test system: Pseudomonas aeruginosa; assay: Antibacterial activity against Pseudomonas aeruginosa PAO1 assessed as fractional inhibitory concentration index after 18 hrs in presence of minocycline by checkerboard method; assay type: functional
Outline: (§2)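 Checkerboard combinations of the hybrid with each partner antibiotic were tested against P. aeruginosa PAO1. Interaction is expressed as the fractional inhibitory concentration (FIC) index: ≤0.5 means synergy, 1–2 no interaction, ≥4 antagonism.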

[3] = test system: Pseudomonas aeruginosa; assay: Antibacterial activity against multidrug-resistant/tobramycin-susceptible Pseudomonas aeruginosa isolate 79199; assay type: functional
[4] = test system: Pseudomonas aeruginosa; assay: Antibacterial activity against Pseudomonas aeruginosa PAO1 assessed as fractional inhibitory concentration index after 18 hrs in presence of gentamicin by checkerboard method; assay type: functional; outline: as §2
[5] = test system: Pseudomonas aeruginosa; assay: Antibacterial activity against Pseudomonas aeruginosa PAO1 assessed as fractional inhibitory concentration index after 18 hrs in presence of rifampicin by checkerboard method; assay type: functional; outline: as §2
[6] = test system: Pseudomonas aeruginosa; assay: Antibacterial activity against Pseudomonas aeruginosa PAO1 assessed as fractional inhibitory concentration index after 18 hrs in presence of chloramphenicol by checkerboard method; assay type: functional; outline: as §2
[7] = test system: Pseudomonas aeruginosa; assay: Antibacterial activity against pandrug-resistant Pseudomonas aeruginosa isolate 91433 in presence of <= 4 ug/ml of ciprofloxacin (reference value: 8 ug/ml); assay type: functional
[8] = test system: Pseudomonas aeruginosa; assay: Potentiation of ciprofloxacin induced antibacterial activity against multidrug/extremely drug-resistant Pseudomonas aeruginosa isolate PA264-104354 assessed as ciprofloxacin MIC at <= […] ug/ml (reference value: […] to […] ug/ml); assay type: functional
[9] = test system: Escherichia coli; assay: Antibacterial activity against of wild-type Escherichia coli isolate 79768; assay type: functional
[10] = test system: Pseudomonas aeruginosa; assay: Antibacterial activity against multidrug-resistant/tobramycin-susceptible Pseudomonas aeruginosa isolate 108590; assay type: functional
[11] = test system: Pseudomonas aeruginosa; assay: Antibacterial activity against pandrug-resistant Pseudomonas aeruginosa isolate 91433 in presence of <= 4 ug/ml of moxifloxacin (reference value: 8 ug/ml); assay type: functional
[12] = test system: Stenotrophomonas maltophilia; assay: Antibacterial activity against Stenotrophomonas maltophilia isolate CAN-ICU 62584 after 24 hrs by microtitre broth dilution method; assay type: functional; settings: isolate CAN-ICU 62584, 24 h
[13] = test system: Escherichia coli; assay: Antibacterial activity against fluoroquinolone resistant Escherichia coli isolate 91191 harboring beta-lactamase CTX-M-14/TEM-1; assay type: functional
[14] = test system: Acinetobacter baumannii; assay: Antibacterial activity against fluoroquinolone resistant Acinetobacter baumannii isolate ABO27; assay type: functional
[15] = test system: Pseudomonas aeruginosa; assay: Antibacterial activity against multidrug/extremely drug-resistant Pseudomonas aeruginosa isolate PA264-104354 in presence of <= 4 ug/ml of moxifloxacin (reference value: 4 ug/ml); assay type: functional
[16] = test system: Enterococcus faecium; assay: Antibacterial activity against Enterococcus faecium ATCC 27270 after 24 hrs by microtitre broth dilution method; assay type: functional; settings: ATCC 27270, 24 h
[17] = test system: Pseudomonas aeruginosa; assay: Antibacterial activity against multidrug/extremely drug-resistant Pseudomonas aeruginosa isolate PA264-104354 in presence of <= 4 ug/ml of ciprofloxacin (reference value: 4 ug/ml); assay type: functional
[18] = test system: Pseudomonas aeruginosa; assay: Antibacterial activity against multidrug-resistant/tobramycin-susceptible Pseudomonas aeruginosa isolate 84745; assay type: functional
[19] = test system: Pseudomonas aeruginosa; assay: Potentiation of moxifloxacin induced antibacterial activity against pandrug-resistant Pseudomonas aeruginosa isolate 91433 assessed as moxifloxacin MIC at <= […] ug/ml (reference value: 8 to […] ug/ml); assay type: functional
[20] = test system: Pseudomonas aeruginosa; assay: Antibacterial activity against multidrug-resistant/tobramycin-susceptible Pseudomonas aeruginosa isolate 86053; assay type: functional
[21] = test system: Pseudomonas aeruginosa; assay: Antibacterial activity against Pseudomonas aeruginosa PAO1 assessed as outer membrane permeabilization by measuring increase in 1-N-phenylnaphthylamine measured […] for 4.5 mins by fluorescence assay; assay type: functional
Outline: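 PAO1 cells received NPN, then the test agent at 50, 32, 16 or 8 µg/mL, added at 120 s. Colistin at 5 µg/mL was the positive control. Uptake was followed as NPN fluorescence. The assay was run in triplicate, and each point is the mean of three determinations ± SEM.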

[22] = test system: Pseudomonas aeruginosa; assay: Antibacterial activity against pandrug-resistant Pseudomonas aeruginosa isolate 91433; assay type: functional
[23] = Hemolytic activity in human erythrocytes at 1000 microg/ml after 30 mins by spectrometry; assay type: ADME, cell-based, Erythrocyte; settings: read-out: Activity
[24] = test system: Pseudomonas aeruginosa; assay: Antibacterial activity against extremely drug-resistant Pseudomonas aeruginosa isolate 104354 infected in Galleria mellonella assessed as larvae survival at 75 mg/kg administered as single dose measured after 96 hrs; assay type: functional; settings: isolate 104354, 96 h
Outline: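 Galleria mellonella larvae were infected with 10^6 CFU of XDR P. aeruginosa #104354, resistant to all antipseudomonal classes except colistin. A single injected drug dose was given 2 h post-infection: 50 mg/kg with survival read at 24 h, or 75 mg/kg with survival read at 96 h. Controls were infected untreated larvae and PBS-injected larvae. Two independent experiments of 15 larvae each (n = 30).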

[25] = test system: Streptococcus pneumoniae; assay: Antibacterial activity against Streptococcus pneumoniae ATCC 49619 after 24 hrs by microtitre broth dilution method; assay type: functional; settings: ATCC 49619, 24 h
[26] = test system: Pseudomonas aeruginosa; assay: Induction of outer membrane permeabilization in Pseudomonas aeruginosa PAO1 assessed as accumulation of propidium iodide at 8 ug/ml after 3 to 4 hrs by fluorescence microscopy; assay type: functional
Outline: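 PAO1 cells were treated with 8 µg/mL for 3 h at 37 °C, then stained with the membrane-impermeable nucleic-acid dye propidium iodide. Fluorescence microscopy and DIC imaging were compared against untreated cells.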

[27] = test system: Pseudomonas aeruginosa; assay: Antimicrobial activity against Pseudomonas aeruginosa PAO1 assessed as cell membrane blebbing at 8 ug/ml after 3 to 4 hrs by uranyl acetate staining based transmission electron microscopy; assay type: functional
Outline: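 PAO1 in Mueller-Hinton broth was exposed to 8 µg/mL at 37 °C (3 h in the legend, 4 h in the text). Untreated cells were the reference. Morphology was imaged by transmission electron microscopy at 75 kV.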

[28] = test system: Escherichia coli; assay: Antibacterial activity against fluoroquinolone resistant Escherichia coli isolate 90087 harboring beta-lactamase CTX-M-15/OXA-1; assay type: functional
[29] = test system: Pseudomonas aeruginosa; assay: Potentiation of moxifloxacin induced antibacterial activity against multidrug/extremely drug-resistant Pseudomonas aeruginosa isolate PA264-104354 assessed as moxifloxacin MIC at <= […] ug/ml (reference value: […] to […] ug/ml); assay type: functional
[30] = Selectivity ratio of MIC for Pseudomonas aeruginosa PAO1 to MIC for Pseudomonas aeruginosa PAO750; assay type: functional; outline: as §1
[31] = test system: Pseudomonas aeruginosa; assay: Antibacterial activity against Pseudomonas aeruginosa PAO1; assay type: functional
[32] = test system: Pseudomonas aeruginosa; assay: Antibacterial activity against multidrug/extremely drug-resistant/colistin-susceptible Pseudomonas aeruginosa isolate 264-104354; assay type: functional
[33] = test system: Pseudomonas aeruginosa; assay: Antibacterial activity against multidrug/extremely drug-resistant/colistin-susceptible Pseudomonas aeruginosa isolate 100036; assay type: functional
[34] = test system: Acinetobacter baumannii; assay: Antibacterial activity against fluoroquinolone resistant Acinetobacter baumannii isolate ABO30; assay type: functional
[35] = test system: Pseudomonas aeruginosa; assay: Antibacterial activity against multidrug-resistant/tobramycin-susceptible Pseudomonas aeruginosa isolate 86079; assay type: functional
[36] = test system: Pseudomonas aeruginosa; assay: Antibacterial activity against Pseudomonas aeruginosa PAO1 assessed as fractional inhibitory concentration index after 18 hrs in presence of erythromycin by checkerboard method; assay type: functional; outline: as §2

COc1c(N2C[C@@H]3CCCN(CCCCCCCCCCCCO[C@@H]4[C@@H](O[C@H]5O[C@H](CO)[C@@H](O)[C@H](N)[C@H]5O)[C@H](N)C[C@H](N)[C@H]4O[C@H]4O[C@H](CN)[C@@H](O)C[C@H]4N)[C@@H]3C2)c(F)cc2c(=O)c(C(=O)O)cn(C3CC3)c12.Cl.Cl.Cl.Cl.Cl
MIC [1]: 0.5 µg/mL
fractional inhibitory concentration index (FICI) [2]: 0.15
MIC [3]: 8 µg/mL
fractional inhibitory concentration index (FICI) [4]: 5
fractional inhibitory concentration index (FICI) [5]: 0.15
fractional inhibitory concentration index (FICI) [6]: 0.15
MIC [7]: < 1 µg/mL
MIC [8]: 1 µg/mL
MIC [9]: ≤ 2 µg/mL
MIC [10]: 2 µg/mL
MIC [11]: < 1 µg/mL
MIC [12]: 32 µg/mL
MIC [13]: ≥ 64 µg/mL
MIC [14]: 8 to 64 µg/mL
MIC [15]: < 1 µg/mL
MIC [16]: 16 µg/mL
MIC [17]: < 0.5 µg/mL
MIC [18]: 8 µg/mL
MIC [19]: 0.12 µg/mL
MIC [20]: 4 µg/mL
Activity [21]: Dose-dependent effect
MIC [22]: 8 µg/mL
hemolysis at 0.5 h, 1000 microg/ml [23]: < 2.5%
survival at 75 mg/kg [24]: 20%
MIC [25]: 1 µg/mL
Activity [26]: Active
Activity [27]: Active
MIC [28]: ≥ 64 µg/mL
MIC [29]: 1 µg/mL
Selectivity ratio [30]: 8
MIC [31]: 4 µg/mL
MIC [32]: 4 µg/mL
MIC [33]: 8 µg/mL
MIC [34]: 8 to 64 µg/mL
MIC [35]: 4 µg/mL
fractional inhibitory concentration index (FICI) [36]: 0.26

Source: ChEMBL document CHEMBL3856229, “Hybrid Antibiotic Overcomes Resistance in P. aeruginosa by Enhancing Outer Membrane Penetration and Reducing Efflux” (J Med Chem, 2016)
